Experimental data published in ChEMBL document CHEMBL1134399 (J Med Chem, 2001).
Each block holds one compound with its values, some of them ahead of it. Where a SMILES comes first, the peptide text is derived from it. Bridges are numbered along the chain shown (N, C = ends). [ ]: non-standard residue; d: D form. Phe(4-CF3) = N[C@@H](Cc1ccc(C(F)(F)F)cc1)C(=O)O; 2Nal = N[C@@H](Cc1ccc2ccccc2c1)C(=O)O; 3Pal = N[C@@H](Cc1cccnc1)C(=O)O; NMeK = CN[C@@H](CCCCN)C(=O)O

Tests used:
Somatostatin receptor = test: Antagonism of in vitro SRIF inhibition of GH release from rat pituitary cells in culture; format: functional, cell-based; conditions: pituitary gland cell
Method in brief: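 Dispersed anterior pituitary cells from adult male rats, cultured 4–5 days at 37 °C. Six doses per plate, triplicate wells. GH measured by double antibody RIA. Antagonist IC50 versus SRIF is the mean ± SEM of n dose-response curves.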

[1] = molecular target: Somatostatin receptor type 5 (Homo sapiens, UniProt P35346); test: Ability to displace [125 I]labelled Tyr11-somatostatin from human hsst-5 receptor expressed on CHO cells; format: cell-based
Method in brief: (§1)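 Membranes from stably transfected CHO-K1 clones, prepared in ice-cold 50 mM Tris-HCl and resuspended in 10 mM Tris-HCl. Stopped by filtration through PEI-soaked GF/C filters. Nonspecific binding taken with 1.0 μM SRIF. Ki ± SEM from concentration-dependent displacement.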

[2] = molecular target: Somatostatin receptor type 2 (Homo sapiens, UniProt P30874); test: Ability to displace [125 I]labelled Tyr11-somatostatin from human hsst-2 receptor expressed on CHO cells; format: cell-based
[3] = molecular target: Somatostatin receptor type 1 (Homo sapiens, UniProt P30872); test: Ability to displace [125 I]labelled Tyr11-somatostatin from human hsst-1 receptor expressed on CHO cells; format: cell-based; method in brief: as §1
[4] = molecular target: Somatostatin receptor type 4 (Homo sapiens, UniProt P31391); test: Ability to displace [125 I]labelled Tyr11-somatostatin from human hsst-4 receptor expressed on CHO cells; format: cell-based; method in brief: as §1
[5] = molecular target: Somatostatin receptor type 3 (Homo sapiens, UniProt P32745); test: Ability to displace [125 I]labelled Tyr11-somatostatin from human hsst-3 receptor expressed on CHO cells; format: cell-based; method in brief: as §1
Sequence of Somatostatin receptor type 3 (P32745 whole entry): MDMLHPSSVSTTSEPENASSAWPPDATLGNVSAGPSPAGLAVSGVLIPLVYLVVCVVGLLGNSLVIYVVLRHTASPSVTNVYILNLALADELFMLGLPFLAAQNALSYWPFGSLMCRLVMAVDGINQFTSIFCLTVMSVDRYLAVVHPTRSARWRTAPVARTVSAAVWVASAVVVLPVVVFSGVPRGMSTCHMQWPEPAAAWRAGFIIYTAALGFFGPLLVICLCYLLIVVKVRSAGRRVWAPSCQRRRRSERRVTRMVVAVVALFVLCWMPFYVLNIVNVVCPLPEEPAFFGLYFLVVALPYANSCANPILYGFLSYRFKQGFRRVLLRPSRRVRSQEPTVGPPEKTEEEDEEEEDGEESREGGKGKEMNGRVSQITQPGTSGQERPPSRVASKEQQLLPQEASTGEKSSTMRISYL

Sequence of Somatostatin receptor type 4 (P31391 whole entry): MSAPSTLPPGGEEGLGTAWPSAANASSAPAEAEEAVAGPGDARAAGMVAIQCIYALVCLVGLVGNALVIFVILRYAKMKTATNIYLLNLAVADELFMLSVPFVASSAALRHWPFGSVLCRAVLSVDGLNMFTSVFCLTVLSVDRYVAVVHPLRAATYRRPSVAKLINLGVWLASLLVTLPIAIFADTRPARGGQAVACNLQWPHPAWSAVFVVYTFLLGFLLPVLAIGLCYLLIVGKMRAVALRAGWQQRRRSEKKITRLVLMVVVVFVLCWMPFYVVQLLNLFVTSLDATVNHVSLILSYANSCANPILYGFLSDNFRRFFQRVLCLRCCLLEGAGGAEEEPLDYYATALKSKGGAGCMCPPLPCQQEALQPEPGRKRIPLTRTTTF
Sequence of Somatostatin receptor type 2 (P30874 whole entry): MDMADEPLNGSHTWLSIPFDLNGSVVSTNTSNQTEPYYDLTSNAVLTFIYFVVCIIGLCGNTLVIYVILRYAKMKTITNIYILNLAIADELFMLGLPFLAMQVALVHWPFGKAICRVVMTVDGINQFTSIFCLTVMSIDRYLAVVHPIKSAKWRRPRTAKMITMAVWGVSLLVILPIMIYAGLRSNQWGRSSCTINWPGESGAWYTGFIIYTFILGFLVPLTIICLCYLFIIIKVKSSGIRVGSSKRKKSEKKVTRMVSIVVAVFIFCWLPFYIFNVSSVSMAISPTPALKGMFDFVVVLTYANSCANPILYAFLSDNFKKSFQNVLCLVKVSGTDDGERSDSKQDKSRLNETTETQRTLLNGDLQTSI
Sequence of Somatostatin receptor type 1 (P30872 whole entry): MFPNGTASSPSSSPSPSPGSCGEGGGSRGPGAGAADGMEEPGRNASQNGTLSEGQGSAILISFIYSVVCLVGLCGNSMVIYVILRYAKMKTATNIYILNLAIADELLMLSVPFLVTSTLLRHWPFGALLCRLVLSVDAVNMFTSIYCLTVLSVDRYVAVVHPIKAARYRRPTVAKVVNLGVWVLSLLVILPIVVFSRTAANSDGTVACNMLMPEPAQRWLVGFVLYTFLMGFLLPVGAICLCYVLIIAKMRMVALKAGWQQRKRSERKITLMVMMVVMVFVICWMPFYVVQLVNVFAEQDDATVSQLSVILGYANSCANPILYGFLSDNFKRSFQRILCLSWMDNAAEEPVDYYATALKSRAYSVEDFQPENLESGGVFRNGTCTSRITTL
Sequence of Somatostatin receptor type 5 (P35346 whole entry): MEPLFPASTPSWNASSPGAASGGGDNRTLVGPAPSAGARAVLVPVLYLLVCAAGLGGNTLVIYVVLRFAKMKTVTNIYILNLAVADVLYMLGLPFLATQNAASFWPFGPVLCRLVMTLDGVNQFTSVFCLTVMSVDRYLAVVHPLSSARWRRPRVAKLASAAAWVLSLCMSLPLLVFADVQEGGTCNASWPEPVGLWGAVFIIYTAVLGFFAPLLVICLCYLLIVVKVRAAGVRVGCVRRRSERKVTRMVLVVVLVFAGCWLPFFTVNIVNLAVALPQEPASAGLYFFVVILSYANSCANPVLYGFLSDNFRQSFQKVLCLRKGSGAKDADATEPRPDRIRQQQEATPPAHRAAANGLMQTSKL

IC50 (Somatostatin receptor): 7.8 nM
SMILES: CN[C@@H](Cc1ccc(Cl)cc1)C(=O)N[C@H]1CSSC[C@H](C(=O)N[C@@H](Cc2ccc3ccccc3c2)C(N)=O)NC(=O)[C@@H]([C@H](C)O)NC(=O)[C@H](CCCCN)NC(=O)[C@@H](Cc2c[nH]c3ccccc23)NC(=O)[C@H](Cc2cccnc2)NC1=O

IC50 (Somatostatin receptor): 2.5 nM
SMILES: C[C@H](O)[C@H]1NC(=O)[C@H](CCCCN)N(C)C(=O)[C@@H](Cc2c[nH]c3ccccc23)N(C)C(=O)[C@H](Cc2cccnc2)NC(=O)[C@@H](NC(=O)[C@@H](N)Cc2ccc(Cl)cc2)CSSC[C@H](C(=O)N[C@@H](Cc2ccc3ccccc3c2)C(N)=O)NC1=O

Ki [1]: > 1000 nM
Ki ([2]; cho): 317 nM
Ki ([3]; cho): > 1000 nM
Ki ([4]; cho): > 1000 nM
Ki ([5]; cho): 23.6 nM
SMILES: C[C@@H](O)[C@@H]1NC(=O)[C@H](CCN)NC(=O)[C@@H](Cc2c[nH]c3ccccc23)NC(=O)[C@H](Cc2cccnc2)NC(=O)[C@H](NC(=O)[C@@H](N)Cc2ccc(Cl)cc2)CSSC[C@@H](C(=O)N[C@@H](Cc2ccc3ccccc3c2)C(N)=O)NC1=O

Ki [2]: 11.3 nM
Ki [3]: > 1000 nM
Ki [4]: 1250 nM
Ki [5]: 40.2 nM
SMILES: C[C@@H](O)[C@@H]1NC(=O)[C@H](CCCCN)N(C)C(=O)[C@@H](Cc2c[nH]c3ccccc23)NC(=O)[C@H](Cc2cccnc2)NC(=O)[C@H](NC(=O)[C@@H](N)Cc2ccc(C(F)(F)F)cc2)CSSC[C@@H](C(=O)N[C@@H](Cc2ccc3ccccc3c2)C(N)=O)NC1=O (H-[Phe(4-CF3)][dC][3Pal][dW][NMeK]TC[2Nal]-NH2; disulfide 2-7)
